# Test results published in ChEMBL document CHEMBL1125007 (J Med Chem, 1990).
# What was measured:
# CHO-AA8 = assay: Cytotoxicity against AA8 cell line; assay type: functional, cell-based; details: Cricetulus griseus
# Procedure, shortened: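 AA8 Chinese hamster ovary cells kept in log phase in Alpha MEM with 10% fetal calf serum. Drug was applied in 96-well microcultures for 18 h, then removed by three washes with fresh medium. Cells grew a further 72 h before cell density was read by methylene blue staining. IC50 is the nominal concentration cutting density to 50% of controls, with eight controls per plate.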
# [1] = Relative lipophilicity; assay type: physicochemical; details: octanol/water
# Procedure, shortened: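 Relative lipophilicity of the side-chain fragment -NH(CH2)nX-, calculated from substituent fragment values.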
# P388 [2] = assay: Optimal dose (i.p.) given after inoculation with wild type 10 E 6 P388/W leukemia cell lines, measured on day 1; assay type: functional, Mus musculus
# Procedure, shortened: (§1)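 Single intraperitoneal dose given in 0.1 or 0.2 mL of 30% v/v ethanol-water on day 1 after intraperitoneal inoculation of 10^6 P388 leukemia cells. ILS is the percent increase in lifespan of treated tumor-bearing animals at that optimal dose.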
# P388 [3] = assay: Increase in life span of the drug treated animals against P388 leukemia when treated at a optimal dose of 65 mg/kg; No activity at all doses; assay type: functional, organism-based; design: dose 65 mg/kg; details: Mus musculus; procedure, shortened: as §1
# P388 [4] = assay: Cytotoxicity against P388 leukemia cell line; assay type: functional, cell-based; details: Mus musculus
# Procedure, shortened: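 P388 murine leukemia cells kept in log phase in RPMI 1640 with 10% fetal calf serum. Drug was present in 96-well microcultures for the whole 72 h growth period. Final cell density was read by a slightly modified MTT method. IC50 is the nominal concentration cutting density to 50% of controls, with eight control cultures per plate.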
# UV4 (Cricetulus griseus) = assay: Relative cytotoxic potency given as Hypersensitivity ratio of (IC50 for AA8 cell line) to (IC50 for UV4 cell line)
# [5] = Rate constant for alkylation of 4-(4-nitrobenzyl)pyridine; assay type: ADME
# [6] = Rate constant for hydrolysis in aqueous acetone.; assay type: ADME; design: scale not given here; details: buffer
# P388 [7] = assay: Increase in life span of the drug treated animals against P388 leukemia when treated at a optimal dose of 45 mg/kg; assay type: functional; details: Mus musculus; procedure, shortened: as §1
# Nucleic Acid [8] = assay: DNA crosslinking ability at a concentration of 0.2 uM determined after Agarose gel electrophoresis run for 24 hr; + indicates Significant crosslinking; assay type: functional
# Nucleic Acid [9] = assay: pBR322/DHFR26 DNA crosslinking ability at a concentration of 0.02 uM determined after Agarose gel electrophoresis run for 4 hr; +/- indicates Slight crosslinking; assay type: functional
# Nucleic Acid [10] = assay: pBR322/DHFR26 DNA crosslinking ability at a concentration of 0.2 uM determined after Agarose gel electrophoresis run for 4 hr; + indicates Significant crosslinking; assay type: functional
# P388 [11] = assay: Increase in life span of the drug treated animals against P388 leukemia when treated at a optimal dose of 13.3 mg/kg; assay type: functional; details: Mus musculus; procedure, shortened: as §1
# P388 [12] = assay: Increase in life span of the drug treated animals against P388 leukemia when treated at a optimal dose of 65 mg/kg; assay type: functional; details: Mus musculus; procedure, shortened: as §1
# Nucleic Acid [13] = assay: pBR322/DHFR26 DNA crosslinking ability at a concentration of 0.02 uM determined after Agarose gel electrophoresis run for 4 hr; + indicates Significant crosslinking; assay type: functional
# P388 [14] = assay: Increase in life span of the drug treated animals against P388 leukemia when treated at a optimal dose of 30 mg/kg; assay type: functional; details: Mus musculus; procedure, shortened: as §1
# P388 [15] = assay: Increase in life span of the drug treated animals against P388 leukemia when treated at a optimal dose of 8.9 mg/kg; assay type: functional; details: Mus musculus; procedure, shortened: as §1
# Nucleic Acid [16] = assay: DNA crosslinking ability at a concentration of 0.2 uM determined after Agarose gel electrophoresis run for 24 hr; ++ indicates extensive crosslinking; assay type: functional
# Nucleic Acid [17] = assay: pBR322/DHFR26 DNA crosslinking ability at a concentration of 0.2 uM determined after Agarose gel electrophoresis run for 4 hr; ++ extensive Significant crosslinking; assay type: functional
# P388 [18] = assay: Increase in life span of the drug treated animals against P388 leukemia when treated at a optimal dose of 26 mg/kg; assay type: functional; details: Mus musculus; procedure, shortened: as §1
smiles,measurement,setting,value
Cl.O=S(=O)(CCCCNc1c2ccccc2nc2ccccc12)c1ccc(N(CCCl)CCCl)cc1,IC50,CHO-AA8,1700 nM
same,Relative lipophilicity,[1],-0.92
same,OD,P388 [2],30 mg/kg
same,ILS,P388 [3],No activity
same,IC50,P388 [4],1900 nM
same,HF,UV4 (Cricetulus griseus),1.4
Cl.Cl.Cl.Cl.ClCCN(CCCl)c1ccc(CCCNc2c3ccccc3nc3ccccc23)cc1,IC50,CHO-AA8,310 nM
same,KNBP,[5],146000 s⁻¹
same,KH,[6],14500 s⁻¹
same,Relative lipophilicity,[1],0.67
same,OD,P388 [2],45 mg/kg
same,ILS at 45 mg/kg,P388 [7],25%
same,IC50,P388 [4],61 nM
same,DNA crosslinking,Nucleic Acid [8],Significant crosslinking
same,DNA crosslinking,Nucleic Acid [9],+/-
same,DNA crosslinking,Nucleic Acid [10],Significant crosslinking
same,HF,UV4 (Cricetulus griseus),43
O=S(=O)(CCCCCNc1c2ccccc2nc2ccccc12)c1ccc(N(CCCl)CCCl)cc1,Relative lipophilicity,[1],-0.38
same,IC50,P388 [4],750 nM
same,HF,UV4 (Cricetulus griseus),1
ClCCN(CCCl)c1ccc(OCCCCCNc2c3ccccc3nc3ccccc23)cc1,Relative lipophilicity,[1],1.18
same,IC50,P388 [4],50 nM
same,DNA crosslinking,Nucleic Acid [8],Significant crosslinking
same,HF,UV4 (Cricetulus griseus),46
Cl.Cl.Cl.Cl.ClCCN(CCCl)c1ccc(SCCCNc2c3ccccc3nc3ccccc23)cc1,IC50,CHO-AA8,1100 nM
same,Relative lipophilicity,[1],0.79
same,OD,P388 [2],13.3 mg/kg
same,ILS at 13.3 mg/kg,P388 [11],38%
same,IC50,P388 [4],360 nM
same,HF,UV4 (Cricetulus griseus),18
Cl.Cl.Cl.Cl.ClCCN(CCCl)c1ccc(SCCNc2c3ccccc3nc3ccccc23)cc1,IC50,CHO-AA8,1200 nM
same,Relative lipophilicity,[1],0.42
same,OD,P388 [2],65 mg/kg
same,ILS at 65 mg/kg,P388 [12],37%
same,IC50,P388 [4],372 nM
same,HF,UV4 (Cricetulus griseus),24
ClCCN(CCCl)c1ccc(CCCCCCNc2c3ccccc3nc3ccccc23)cc1,KNBP,[5],157000 s⁻¹
same,KH,[6],33900 s⁻¹
same,Relative lipophilicity,[1],2.29
same,IC50,P388 [4],136 nM
same,DNA crosslinking,Nucleic Acid [8],Significant crosslinking
same,DNA crosslinking,Nucleic Acid [13],Significant crosslinking
same,DNA crosslinking,Nucleic Acid [10],Significant crosslinking
same,HF,UV4 (Cricetulus griseus),36
ClCCN(CCCl)c1ccc(SCCCCCNc2c3ccccc3nc3ccccc23)cc1,Relative lipophilicity,[1],1.76
same,IC50,P388 [4],380 nM
same,HF,UV4 (Cricetulus griseus),19
Cl.O=S(=O)(CCNc1c2ccccc2nc2ccccc12)c1ccc(N(CCCl)CCCl)cc1,IC50,CHO-AA8,18300 nM
same,Relative lipophilicity,[1],-1.17
same,OD,P388 [2],65 mg/kg
same,ILS,P388 [3],No activity
same,IC50,P388 [4],2300 nM
same,HF,UV4 (Cricetulus griseus),3.3
Cl.ClCCN(CCCl)c1ccc(OCCNc2c3ccccc3nc3ccccc23)cc1,IC50,CHO-AA8,270 nM
same,Relative lipophilicity,[1],-0.02
same,OD,P388 [2],30 mg/kg
same,ILS at 30 mg/kg,P388 [14],42%
same,IC50,P388 [4],72 nM
same,HF,UV4 (Cricetulus griseus),54
ClCCN(CCCl)c1ccc(OCCCCNc2c3ccccc3nc3ccccc23)cc1,IC50,CHO-AA8,280 nM
same,Relative lipophilicity,[1],0.64
same,OD,P388 [2],45 mg/kg
same,ILS at 45 mg/kg,P388 [7],47%
same,IC50,P388 [4],63 nM
same,HF,UV4 (Cricetulus griseus),55
Cl.Cl.Cl.Cl.ClCCN(CCCl)c1ccc(CCCCNc2c3ccccc3nc3ccccc23)cc1,IC50,CHO-AA8,440 nM
same,KNBP,[5],225000 s⁻¹
same,KH,[6],20600 s⁻¹
same,Relative lipophilicity,[1],1.21
same,OD,P388 [2],45 mg/kg
same,ILS at 45 mg/kg,P388 [7],52%
same,IC50,P388 [4],86 nM
same,DNA crosslinking,Nucleic Acid [8],Significant crosslinking
same,DNA crosslinking,Nucleic Acid [9],+/-
same,DNA crosslinking,Nucleic Acid [10],Significant crosslinking
same,HF,UV4 (Cricetulus griseus),36
Cl.Cl.Cl.Cl.ClCCN(CCCl)c1ccc(OCCCNc2c3ccccc3nc3ccccc23)cc1,IC50,CHO-AA8,380 nM
same,Relative lipophilicity,[1],0.26
same,OD,P388 [2],8.9 mg/kg
same,ILS at 8.9 mg/kg,P388 [15],27%
same,IC50,P388 [4],47 nM
same,HF,UV4 (Cricetulus griseus),54
Cl.Cl.Cl.Cl.ClCCN(CCCl)c1ccc(CCCCCNc2c3ccccc3nc3ccccc23)cc1,IC50,CHO-AA8,310 nM
same,KNBP,[5],144000 s⁻¹
same,KH,[6],32000 s⁻¹
same,Relative lipophilicity,[1],1.75
same,OD,P388 [2],45 mg/kg
same,ILS at 45 mg/kg,P388 [7],58%
same,IC50,P388 [4],82 nM
same,DNA crosslinking,Nucleic Acid [16],extensive crosslinking
same,DNA crosslinking,Nucleic Acid [13],extensive crosslinking
same,DNA crosslinking,Nucleic Acid [17],extensive crosslinking
same,HF,UV4 (Cricetulus griseus),59
O=C(O)CCCc1ccc(N(CCCl)CCCl)cc1 [CHLORAMBUCIL],IC50,P388 [4],7500 nM
same,HF,UV4 (Cricetulus griseus),58
Cl.O=S(=O)(CCCNc1c2ccccc2nc2ccccc12)c1ccc(N(CCCl)CCCl)cc1,IC50,CHO-AA8,9800 nM
same,Relative lipophilicity,[1],-1.14
same,OD,P388 [2],45 mg/kg
same,ILS,P388 [3],No activity
same,IC50,P388 [4],2600 nM
same,HF,UV4 (Cricetulus griseus),5.1
Cl.ClCCN(CCCl)c1ccc(SCCCCNc2c3ccccc3nc3ccccc23)cc1,IC50,CHO-AA8,1370 nM
same,Relative lipophilicity,[1],1.22
same,OD,P388 [2],26 mg/kg
same,ILS at 26 mg/kg,P388 [18],48%
same,IC50,P388 [4],490 nM
same,HF,UV4 (Cricetulus griseus),21
